Laboratory results: ChEMBL document CHEMBL4130484, “Identification and optimization of novel 6-acylamino-2-aminoquinolines as potent Hsp90 C-terminal inhibitors” (Eur J Med Chem, 2017)
In brackets after ≈: the same amount, converted by molar mass.

Tests used:
MCF7 [1] = test: Antiproliferative activity against human MCF7 cells incubated for 72 hrs by MTT assay; assay type: functional, cell-based; details: MCF7, 72 h
Outline: (§1)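 MTT antiproliferation assay in MCF7 and SKBr3 breast cancer cells; IC50 determined.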

SK-BR-3 = test: Antiproliferative activity against human SKBR3 cells incubated for 72 hrs by MTT assay; assay type: functional, cell-based; details: SK-BR-3, 72 h; outline: as §1
MCF7 [2] = test: Growth inhibition of human MCF7 cells at 50 uM incubated for 72 hrs by MTT assay; assay type: functional; details: MCF7, 72 h, read-out: GI
Outline: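 MTT screen in MCF7 cells at a single concentration of 50 µM; growth inhibition rate recorded.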

[3] = Distribution coefficient, log D of the compound at pH 7.4; assay type: physicochemical; details: octanol/water
Outline: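 Log D at pH 7.4 measured on a PULSE platform.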

[4] = Intrinsic aqueous solubility of the compound; assay type: physicochemical
Outline: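 Intrinsic aqueous solubility determined on a Gemini Profiler instrument.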

[5] = Permeability coefficient of the compound at pH 7.4 by double-sink PAMPA; assay type: ADME; details: read-out: permeability
Outline: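 Double-sink PAMPA at pH 7.4 on a PAMPA Explorer instrument; Pe reported as mean ± SD, n = 3.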

SMILES	IC50 (MCF7 [1]) [µM]	IC50 (SK-BR-3) [µM]	also measured
CCN1CCN(c2cc(C)c3cc(NC(=O)c4cccc(Cl)c4)ccc3n2)CC1	3.82	17.8	–
Cc1cc(N2CCCCC2)nc2ccc(NC(=O)c3ccc(Cl)c(Cl)c3)cc12	31.1	42.5	–
O=C(Nc1nc(C(=O)NCCCN2CCCC2=O)cs1)c1ccc2c(c1)OCO2	–	–	inhibition of growth at 50 µM (MCF7 [2]): < 50%
CCN1CCN(c2cc(C)c3cc(NC(=O)c4ccc(Cl)cc4)ccc3n2)CC1	1.53	3.02	–
CCc1ccccc1C(=O)Nc1ccc2nc(N3CCN(CC)CC3)cc(C)c2c1	15.8	23.9	–
O=C(NCCCN1CCOCC1)c1ccc(NC(=O)c2nnc(COc3ccccc3)s2)cc1	–	–	inhibition of growth at 50 µM (MCF7 [2]): 50.6%
CCN1CCN(c2cc(C)c3cc(NC(=O)c4ccc5c(c4)OCO5)ccc3n2)CC1	4.61	12.6	–
CCn1c(C(=O)NCCN2CCOCC2)cc2cc(NC(=O)c3ccc(F)cc3)ccc21	–	–	inhibition of growth at 50 µM (MCF7 [2]): < 50%
CCN1CCN(c2cc(C)c3cc(NC(=O)c4cccc(Br)c4)ccc3n2)CC1	11.6	13.3	–
CC(C)c1cc(C(=O)N2Cc3ccc(CN4CCN(C)CC4)cc3C2)c(O)cc1O [ONALESPIB]	0.032	0.045	–
Cc1cc(NCCN(C)C)nc2ccc(NC(=O)c3ccc(Cl)c(Cl)c3)cc12	2.55	6.67	logD [3]: 1.47; solubility [4]: 122 µg/mL (≈ 292 µM); Papp [5]: 3.13 ×10⁻⁶ cm/s
Cc1cc(NCCN2CCN(C)CC2)nc2ccc(NC(=O)c3ccc(Cl)c(Cl)c3)cc12	1.7	2.69	logD [3]: 1.73; solubility [4]: 106 µg/mL (≈ 224 µM); Papp [5]: 7.71 ×10⁻⁶ cm/s
COc1ccc(-c2noc(C(=O)NCc3ccc(CN4CCOCC4)cc3)n2)cc1OC	–	–	inhibition of growth at 50 µM (MCF7 [2]): < 50%
Cc1cc(N2CCN(C)CC2)nc2ccc(NC(=O)c3ccc(Cl)c(Cl)c3)cc12	3	6.32	–
COCc1nnc(C(=O)Nc2ccc(C(=O)NCCCN3CCCCC3)cc2)s1	–	–	inhibition of growth at 50 µM (MCF7 [2]): < 50%
CCN1CCN(c2cc(C)c3cc(NC(=O)c4ccncc4)ccc3n2)CC1	> 50	> 50	–
CCN1CCN(c2cc(C)c3cc(NC(=O)c4ccc(OC)cc4)ccc3n2)CC1	7.69	9	–
CCN1CCN(CCCNC(=O)c2nc(-c3nn(-c4ccc(C)cc4)c(=O)n(C)c3=O)no2)CC1	–	–	inhibition of growth at 50 µM (MCF7 [2]): < 50%
CCN1CCN(c2cc(C)c3cc(NC(=O)c4ccc(Cl)c(Cl)c4)ccc3n2)CC1	1.38	2.16	logD [3]: 3.67; solubility [4]: 11.3 µg/mL (≈ 25.5 µM); Papp [5]: 25.9 ×10⁻⁶ cm/s
CCN1CCN(c2cc(C)c3cc(NC(=O)c4cc5ccccc5[nH]4)ccc3n2)CC1	2.95	2.55	–

SMILES	IC50 (MCF7 [1]) [µM]	IC50 (SK-BR-3) [µM]	also measured
Cc1cc(N2CCN(C(C)C)CC2)nc2ccc(NC(=O)c3ccc(Cl)c(Cl)c3)cc12	1.71	6.68	–
CCc1ccc(C(=O)Nc2ccc3nc(N4CCN(CC)CC4)cc(C)c3c2)cc1	3.06	9.85	–
CCN(CC)CCOC(=O)c1ccc(NC(=O)c2ccc(OC)cc2)cc1	–	–	inhibition of growth at 50 µM (MCF7 [2]): < 50%
CCN1CCN(c2cc(C)c3cc(NC(=O)c4ccc5ccccc5n4)ccc3n2)CC1	7.06	3.76	–
CCN1CCN(c2cc(C)c3cc(NC(=O)c4ccc(F)cc4)ccc3n2)CC1	4.03	19.8	–
CCN1CCN(Cc2nc3ccc(NC(=O)c4ccc(OC)cc4)cc3n2C(C)C)CC1	–	–	inhibition of growth at 50 µM (MCF7 [2]): 55%
CCN1CCN(c2cc(C)c3cc(NC(=O)c4ccccc4Br)ccc3n2)CC1	27.5	39.2	–
CCN1CCN(c2cc(C)c3cc(NC(=O)c4ccco4)ccc3n2)CC1	41.2	37.5	–
COc1ccc(C(=O)Nc2nc(CC(=O)N3CCN(c4ccccc4)CC3)cs2)cc1OC	–	–	inhibition of growth at 50 µM (MCF7 [2]): < 50%
CCNc1cc(C)c2cc(NC(=O)c3ccc(Cl)c(Cl)c3)ccc2n1	48.6	28.2	–
Cc1cc(N2CCOCC2)nc2ccc(NC(=O)c3ccc(Cl)c(Cl)c3)cc12	12	15.1	–
CCN1CCN(c2cc(C)c3cc(NC(=O)c4ccccc4C)ccc3n2)CC1	10.9	29.2	–
COc1ccc(NC(=O)c2nnc(COCC(=O)NCCN(C)C)s2)cc1	–	–	inhibition of growth at 50 µM (MCF7 [2]): < 50%
O=C(Nc1nc(C(=O)NCCN2CCCCC2)cs1)c1ccc2c(c1)OCO2	–	–	inhibition of growth at 50 µM (MCF7 [2]): < 50%
CCN1CCN(c2cc(C)c3cc(NC(=O)c4ccccc4F)ccc3n2)CC1	32.6	38.1	–
COc1cc(NC(=O)N2CCC(CC(=O)NCCN3CCCC3)CC2)cc(OC)c1OC	–	–	inhibition of growth at 50 µM (MCF7 [2]): < 50%
COc1ccc(C(=O)Nc2ccc3nc(SCC(=O)N4CCCC4)sc3c2)cc1	–	–	inhibition of growth at 50 µM (MCF7 [2]): 62.5%
CNc1cc(C)c2cc(NC(=O)c3ccc(Cl)c(Cl)c3)ccc2n1	2.52	6.35	–
COc1ccc(C(=O)Nc2cnn(-c3ncc(N4CCSCC4)cn3)c2)cc1F	–	–	inhibition of growth at 50 µM (MCF7 [2]): < 50%
CCN1CCN(c2cc(C)c3cc(NC(=O)c4cccc(F)c4)ccc3n2)CC1	8.92	24.9	–

SMILES	IC50 (MCF7 [1]) [µM]	IC50 (SK-BR-3) [µM]	also measured
Cc1cc(N2CCCC2)nc2ccc(NC(=O)c3ccc(Cl)c(Cl)c3)cc12	26.3	43.4	–
CCN1CCN(c2cc(C)c3cc(NC(=O)c4ccccc4OC)ccc3n2)CC1	13.2	15.7	–
CCN1CCN(c2cc(C)c3cc(NC(=O)c4ccccc4)ccc3n2)CC1	14.2	18.4	–
Cc1cc(NCCN2CCOCC2)nc2ccc(NC(=O)c3ccc(Cl)c(Cl)c3)cc12	5.23	9.16	logD [3]: 2.64; solubility [4]: 76.2 µg/mL (≈ 166 µM); Papp [5]: 49.8 ×10⁻⁶ cm/s
Cc1cc(N(C)C)nc2ccc(NC(=O)c3ccc(Cl)c(Cl)c3)cc12	33.3	> 50	–
COc1ccc(C(=O)Nc2ccc3nc(CN4CCN(C)CC4)n(C)c3c2)cc1OC	–	–	inhibition of growth at 50 µM (MCF7 [2]): 50.8%
CCN1CCN(c2cc(C)c3cc(NC(=O)c4ccccc4Cl)ccc3n2)CC1	> 50	> 50	–
CCN1CCN(c2cc(C)c3cc(NC(=O)c4ccc[nH]4)ccc3n2)CC1	14.7	13.2	–
CCN(CC)c1cc(C)c2cc(NC(=O)c3ccc(Cl)c(Cl)c3)ccc2n1	> 50	41.2	–
Cc1cc(NCCN2CCCC2)nc2ccc(NC(=O)c3ccc(Cl)c(Cl)c3)cc12	1.28	9.53	logD [3]: 1.72; solubility [4]: 84.5 µg/mL (≈ 191 µM); Papp [5]: 20.8 ×10⁻⁶ cm/s
CCN1CCN(c2cc(C)c3cc(NC(=O)c4cccnc4)ccc3n2)CC1	26.6	10.6	–
CCN1CCN(c2cc(C)c3cc(NC(=O)c4ccc(F)c(F)c4)ccc3n2)CC1	5.23	1.98	–
CCN1CCN(c2cc(C)c3cc(NC(=O)c4cc(Cl)cc(Cl)c4)ccc3n2)CC1	6.09	2.66	–
CCN(CC)CCNc1cc(C)c2cc(NC(=O)c3ccc(Cl)c(Cl)c3)ccc2n1	1.42	3.71	logD [3]: 1.66; solubility [4]: 95.2 µg/mL (≈ 214 µM); Papp [5]: 28.1 ×10⁻⁶ cm/s
CCN1CCN(c2cc(C)c3cc(NC(=O)c4ccc(OC)c(OC)c4)ccc3n2)CC1	3.65	2.71	–
CCN1CCN(c2cc(C)c3cc(NC(=O)c4ccc(C)cc4)ccc3n2)CC1	6.74	11.4	–
CCN1CCN(c2cc(C)c3cc(NC(=O)c4ccc(Br)cc4)ccc3n2)CC1	5.94	6.31	–
CCCOc1cccc(C(=O)NC(=S)Nc2ccc(N3CCCCC3)c(Cl)c2)c1	–	–	inhibition of growth at 50 µM (MCF7 [2]): < 50%
CCN1CCN(C(=O)CSCc2nnc(C(=O)Nc3ccc(OC)cc3)s2)CC1	–	–	inhibition of growth at 50 µM (MCF7 [2]): < 50%
CCN1CCN(c2cc(C)c3cc(NC(=O)c4cccc(C)c4)ccc3n2)CC1	7.8	13.7	–
